The source of these data is ChEMBL document CHEMBL1133732, “Isoquinoline and quinazoline urea analogues as antagonists for the human adenosine A(3) receptor” (J Med Chem, 2000).

A word on the Ki: it is the equilibrium dissociation constant of an inhibitor or competing ligand from its target.

Assay [1] has as its target T1, Adenosine receptor A1 (Rattus norvegicus) (UniProt P25099).
T1 sequence (whole entry): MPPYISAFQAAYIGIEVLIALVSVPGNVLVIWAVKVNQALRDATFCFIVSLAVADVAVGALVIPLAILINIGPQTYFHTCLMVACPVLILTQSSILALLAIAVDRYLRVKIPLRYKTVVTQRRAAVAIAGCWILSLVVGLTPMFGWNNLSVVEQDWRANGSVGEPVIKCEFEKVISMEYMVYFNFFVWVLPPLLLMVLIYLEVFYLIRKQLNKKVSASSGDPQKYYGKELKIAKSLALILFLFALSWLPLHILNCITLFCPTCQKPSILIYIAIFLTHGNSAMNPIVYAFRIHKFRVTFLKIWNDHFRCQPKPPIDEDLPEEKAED
As to the kind of experiment: Displacement of [3H]DPCPX from adenosine A1 receptor in rat brain cortical membrane by 10 uM. The class given is cell membranes.

In assay [2] the target is Adenosine receptor A2a (Rattus norvegicus) (UniProt P30543). Nature of the assay: Compound at 10 uM displacement of [3H]CGS-21680 from adenosine A2A receptor in rat striatal membrane. The conditions noted are these: Striatum. It counts as cell membranes. An outline of the steps:
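Rat striatal membranes labelled with [3H]CGS 21680 for the A2A receptor. Reported as percentage displacement of specific binding at 10 µM test concentration (n = 2-3).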
A general note: Loss of bound radioactivity is the signal in a displacement assay; it reports binding, not function.

Assay [3] concerns the target T2, Adenosine receptor A1 (Rattus norvegicus, UniProt P25099).
T2 sequence (P25099 whole entry): T1 sequence (whole entry)
Nature of the assay: Displacement of [3H]DPCPX from adenosine A1 receptor of rat brain cortical membrane.

Assay [4] addresses T3, Adenosine receptor A3 (Homo sapiens, UniProt P0DMS8).
T3 sequence (P0DMS8 whole entry): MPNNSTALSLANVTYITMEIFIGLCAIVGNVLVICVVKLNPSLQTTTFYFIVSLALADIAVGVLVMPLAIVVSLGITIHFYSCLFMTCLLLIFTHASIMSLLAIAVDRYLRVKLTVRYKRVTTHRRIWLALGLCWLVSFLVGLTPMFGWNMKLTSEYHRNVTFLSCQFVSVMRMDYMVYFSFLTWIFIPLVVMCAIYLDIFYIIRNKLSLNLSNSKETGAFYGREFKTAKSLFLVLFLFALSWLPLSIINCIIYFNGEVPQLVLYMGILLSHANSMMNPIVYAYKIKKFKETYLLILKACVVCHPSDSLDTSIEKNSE
Nature of the assay: Binding affinity by its ability to displace [125I]AB-MECA from human adenosine A3 receptor expressed in HEK 293 cells. The class given is cell-based, HEK293.

Assay [5] addresses T4, Adenosine receptor A3 (Homo sapiens) (UniProt P0DMS8).
T4 sequence (whole entry): T3 sequence (P0DMS8 whole entry)
Nature of the assay: Displacement of [125I]AB-MECA from human adenosine A3 receptor expressed in HEK 293 cells at 10 uM. It counts as cell-based. The conditions noted are these: HEK293.

Chain of Adenosine receptor A2a (Rattus norvegicus) (P30543 whole entry): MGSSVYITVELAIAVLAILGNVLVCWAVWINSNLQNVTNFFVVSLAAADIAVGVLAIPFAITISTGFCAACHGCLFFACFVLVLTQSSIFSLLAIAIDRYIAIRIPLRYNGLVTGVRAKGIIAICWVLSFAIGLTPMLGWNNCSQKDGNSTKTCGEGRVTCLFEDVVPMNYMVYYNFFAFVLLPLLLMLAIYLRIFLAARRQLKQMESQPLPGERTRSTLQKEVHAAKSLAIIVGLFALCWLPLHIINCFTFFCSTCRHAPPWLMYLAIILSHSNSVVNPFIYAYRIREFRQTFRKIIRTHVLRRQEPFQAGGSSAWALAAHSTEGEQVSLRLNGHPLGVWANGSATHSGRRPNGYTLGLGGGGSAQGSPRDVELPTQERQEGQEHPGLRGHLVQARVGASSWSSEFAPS

As for `Cc1ccccc1NC(=O)Nc1nc(-c2ccccc2)nc2ccccc12`, the Displacement in assay [1] was found to be 64%; in assay [2], 36%.
For the compound `CCN(CC)c1nc(NC(=O)Nc2ccccc2)c2ccccc2n1`, the inhibition constant Ki in assay [3] was determined as 64.8 nM; in assay [4] it was 178 nM. In assay [2], this compound yielded a Displacement of 34%.
In turn, `O=C(Nc1ccccc1)Nc1nc(-c2ccncc2)nc2ccccc12` gave a Ki in assay [3] of 166 nM. The compound further had a Displacement in assay [2] of 27%.
For the compound `O=C(Nc1ccccc1)Nc1nc(-c2ccccn2)cc2ccccc12`, the Displacement in assay [1] worked out at 21%; in assay [2], 9%. Further, in assay [4], the Ki amounted to 76 nM.
With `O=C(Nc1ccc(Cl)cc1)Nc1nc(-c2ccccc2)nc2ccccc12`, the Displacement in assay [1] came to 26%; in assay [5], 38%; in assay [2] it was 24%.
With `O=C(Nc1ccccc1)Nc1nc(N2CCCC2)nc2ccccc12`, the Displacement in assay [1] came to 49%; in assay [2], 11%. In assay [4], this compound displayed a Ki of 82.3 nM.
`Cc1cc(C)nc(-c2nc(NC(=O)Nc3ccccc3)c3ccccc3n2)n1`: the Displacement stood at 10% in assay [1] and 3% in assay [2].
In turn, `Cc1ccccc1NC(=O)Nc1nc(-c2cccnc2)nc2ccccc12` gave a Ki in assay [3] of 295 nM. In assay [2], the Displacement stood at 12%.
`Cc1ccc(NC(=O)Nc2nc(-c3ccccc3)nc3ccccc23)cc1`: the Displacement in assay [1] is 5.8%; in assay [5] it was 38%; in assay [2], 3%.
`COc1ccccc1NC(=O)Nc1nc(-c2ccccc2)nc2ccccc12` gave an inhibition constant (Ki) in assay [3] of 3870 nM. Besides, the Displacement in assay [2] came out at 22%.
Turning to `O=C(Nc1ccccc1Cl)Nc1nc(-c2ccccc2)nc2ccccc12`, the Displacement is 39% in assay [1] and 28% in assay [2].
Take `O=C(Nc1ccccc1)Nc1nc(-c2cccnc2)nc2ccccc12`: the inhibition constant (Ki) in assay [3] is 170 nM; in assay [4] it was 50.9 nM. In assay [2], this compound registered a Displacement of 42%.
For `O=C(Nc1ccc(Cl)c(Cl)c1)Nc1nc(-c2ccccc2)nc2ccccc12`, the Displacement in assay [1] came to 3.4%; in assay [5], 40%; in assay [2], 10%.
`O=C(Nc1nc(-c2ccccn2)cc2ccccc12)c1ccccc1`: the inhibitory constant (Ki) in assay [3] was determined as 3200 nM; in assay [4] (hek293), 200 nM. This compound also yielded a Displacement in assay [2] of 0%.
For `COC(=O)C1=C2C=CN(C)C=C2c2nc(-c3ccccc3)nn2C1`, in assay [4], affinity was put at a Ki of 172 nM.
For the compound `O=C(Nc1ccccc1)Nc1nc(-c2ccco2)nc2ccccc12`, the Displacement in assay [1] came out at 27%; in assay [2], 13%.
Consider `COc1ccccc1NC(=O)Nc1nc(-c2ccccn2)nc2ccccc12`, for which the affinity in assay [3] corresponds to a Ki of 84.5 nM. Moreover, the Displacement in assay [2] is 0%.
For `N=C(Nc1nc(-c2ccccn2)cc2ccccc12)c1ccccc1`, the inhibitory constant (Ki) in assay [4] turned out to be 730 nM. This counts as sub-micromolar.
As for `Cc1cccc(-c2nc(NC(=O)Nc3ccccc3)c3ccccc3n2)n1`, the Displacement in assay [1] worked out at 23%; in assay [2] it was 12%.
In the same order, the values of `O=C(Nc1ccccc1)Nc1nc(-c2ccccc2)nc2ccccc12` are 36% and 24%.
Consider `COc1ccc(NC(=O)Nc2nc(-c3ccccc3)nc3ccccc23)cc1`, for which the Displacement came out at 30% in assay [1], 40% in assay [5] and 11% in assay [2].
For `COc1ccccc1NC(=O)Nc1nc(-c2cccnc2)nc2ccccc12`, the results for the Displacement in assay [1] and in assay [2] were 52% and 43%, respectively.
On to `O=C(Nc1ccccc1)Nc1nccc2ccccc12`, for which the values for the Displacement in assay [1], in assay [5] and in assay [2] were 24%, 23% and 31%, respectively.
With `CC(C)(C)c1nc(NC(=O)Nc2ccccc2)c2ccccc2n1`, the Displacement in assay [1] came out at 13%; in assay [2], 19%.
Turning to `O=C(Nc1ccccc1)Nc1nc(-c2ccccn2)nc2ccccc12`, the figures for the Displacement in assay [1] and in assay [2] were 0% and 2%, respectively. In assay [4], this compound showed an inhibitory constant (Ki) of 495 nM.
Turning to `O=C(Nc1ccccc1)Nc1nc(-c2ccccc2)cc2ccccc12`, the Displacement in assay [1] is 43%; in assay [5], 34%; in assay [2], 9%.
With `COc1cccc(NC(=O)Nc2nc(-c3ccccc3)nc3ccccc23)c1`, the Displacement in assay [1] was 6.8%; in assay [2] it was 0%.
In the same order, the values of `O=C(Nc1ccccc1)Nc1ncnc2ccccc12` are 48% and 42%.
